In the library only some 2.2% were active in any assay of this set; here they are far more common.
PHOSPHO1 inh – PubChem AID 1565; Phosphoethanolamine/phosphocholine phosphatase (Homo sapiens), Q8TCT1; recombinant PHOSPHO1, absorbance phosphatase assay; inhibition, % at 13.3 µM; hit rate 1.1% among 290,000; in the data active means inhibition above about 60%
Target sequence (Q8TCT1 whole entry, looked up): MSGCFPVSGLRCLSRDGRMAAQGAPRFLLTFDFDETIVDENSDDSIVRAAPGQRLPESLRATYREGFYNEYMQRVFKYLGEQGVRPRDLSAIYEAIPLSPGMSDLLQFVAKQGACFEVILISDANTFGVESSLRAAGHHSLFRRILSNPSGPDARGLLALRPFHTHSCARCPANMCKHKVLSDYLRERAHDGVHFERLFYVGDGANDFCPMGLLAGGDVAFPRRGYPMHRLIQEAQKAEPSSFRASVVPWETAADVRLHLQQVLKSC
CR mimetic SO – reduction of superoxide in aged yeast, primary screen, HTS. hit rate 0.18% among 330,000. superoxide response (% of plate mean), % at 10 µM. AID 2690, 2010. S. cerevisiae aged cells, superoxide DHE fluorescence; hits give low values;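 active means superoxide response under a set limit, about three screen SD below normal, cut at about 65% in these data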;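 further: yeast aged for seven days with compound at 30 °C before DHE staining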
VIM-2 inh – VIM-2 metallo-beta-lactamase inhibitors, primary screen, biochemical, epi-absorbance readout, Pseudomonas aeruginosa enzyme. purified VIM-2, nitrocefin hydrolysis, epi-absorbance fluorescence. inhibition, % at 5.6 µM. hit rate 0.89% among 290,000;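 active means inhibition above the mean of all tested compounds plus 3 SD, cutoff set per screening run, cut at about 7.5% in these data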;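 further: red hydrolysis product quenches plate fluorescence so inhibitors raise well fluorescence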
IMP-1 inhibitor – IMP-1 metallo-beta-lactamase inhibitors, primary screen, biochemical, epi-absorbance readout, Pseudomonas aeruginosa enzyme. purified IMP-1, nitrocefin hydrolysis, epi-absorbance fluorescence. inhibition, % at 5.6 µM. hit rate 0.45% among 290,000. AID 1556, 2009;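 active means inhibition above the mean plus 3 SD of all compounds in the same screening run, cut at about 4.5% in these data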
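System: purified recombinant IMP-1 beta-lactamase. Medium: Zinc- and detergent-supplemented HEPES buffer, pH 7.1. Compound: one 5.6 µM dose […]. Schedule: 15 min preincubation plus 25 min reaction at 25 °C. Technique: Epi-absorbance fluorescence, 480 nm excitation, 530 nm emission.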
PvdQ inh – P. aeruginosa PvdQ acylase inhibitors, primary screen, biochemical, fluorescence, plate reader and imaging, single point; AID 488965, 2010; purified PvdQ acylase; hit rate 0.063% among 340,000; PvdQ acylase [Pseudomonas aeruginosa LESB58]; inhibition, % at 10 µM; in the data active means inhibition above about 30%, passing the limit was not always enough
A number is an active result.

How did CCSc1nc(=S)cc(C)[nH]1 do in these assays?
PHOSPHO1 inh: inactive; CR mimetic SO: 59.2; VIM-2 inh: inactive; IMP-1 inhibitor: inactive; PvdQ inh: inactive

Results for CCn1c(C)c(C(C)=O)c(N2CCN(c3cccc(Cl)c3)CC2)nc1=S ?
PHOSPHO1 inh: 76; CR mimetic SO: inactive; VIM-2 inh: inactive; IMP-1 inhibitor: inactive; PvdQ inh: inactive

How did COc1ccc(CCn2c(=N)c(C(=O)NCc3ccco3)cc3c(=O)n4ccccc4nc32)cc1OC do in these assays?
PvdQ inh: inactive

What do the screens show for `O=C(CCN1C(=O)/C(=C\C=C\c2ccccc2)SC1=S)Nc1ccccc1C(=O)O`?
PHOSPHO1 inh: inactive; CR mimetic SO: inactive; VIM-2 inh: inactive; IMP-1 inhibitor: 8.1; PvdQ inh: inactive

What do the screens show for `S=c1[nH]nc(Nc2ccc(Cl)cc2)s1`?
PHOSPHO1 inh: 86; CR mimetic SO: inactive; VIM-2 inh: inactive; IMP-1 inhibitor: inactive; PvdQ inh: inactive

Results for Brc1ccc(-c2csc(NNC3=NCCCCC3)n2)cc1 ?
PHOSPHO1 inh: 88; CR mimetic SO: inactive; VIM-2 inh: inactive; IMP-1 inhibitor: inactive; PvdQ inh: inactive

What do the screens show for `CS(=O)(=O)c1ccccc1C(=O)N1CCN(Cc2ccccc2)CC1`?
PHOSPHO1 inh: 73.2; CR mimetic SO: inactive; VIM-2 inh: inactive; IMP-1 inhibitor: inactive; PvdQ inh: inactive

What do the screens show for `S=c1[nH]nc(-c2ccco2)n1-c1ccccc1Cl`?
PHOSPHO1 inh: inactive; CR mimetic SO: inactive; VIM-2 inh: 16; IMP-1 inhibitor: inactive; PvdQ inh: inactive

Results for CN[C@@H](C)C(=O)NC[C@H]1O[C@@H](n2cnc3c(N)ncnc32)[C@H](O)[C@@H]1O ?
CR mimetic SO: inactive; PvdQ inh: inactive

How did CCC1C(=O)C[C@H]2CCN3C(=O)CCCC1C23 (stereo partly drawn) do in these assays?
CR mimetic SO: inactive; PvdQ inh: inactive

Results for COc1ccc(C(=O)Oc2ccc3oc(=O)sc3c2)cc1 ?
PHOSPHO1 inh: 94; CR mimetic SO: inactive; VIM-2 inh: inactive; IMP-1 inhibitor: inactive; PvdQ inh: inactive

How did O=c1c(O)cccc2cc(O)c(O)c(O)c12 do in these assays?
PHOSPHO1 inh: inactive; CR mimetic SO: inactive; VIM-2 inh: inactive; IMP-1 inhibitor: 7.7; PvdQ inh: inactive

Results for CCc1cc(=O)oc2c3c(cc(OCC(=O)NC4CC4)c12)OC(C)(C)CC3 ?
PHOSPHO1 inh: inactive; CR mimetic SO: inactive; VIM-2 inh: inactive; IMP-1 inhibitor: inactive; PvdQ inh: inactive

What do the screens show for `CCN(C(=O)CSc1nnc(-c2ccc(OC)cc2)n1C(C)C)C1CCS(=O)(=O)C1` (stereo not drawn)?
CR mimetic SO: inactive; PvdQ inh: inactive

How did Cc1cc(SCC(=O)NCC(c2cccs2)N2CCOCC2)c(C)cc1Br (stereo not drawn) do in these assays?
CR mimetic SO: inactive; PvdQ inh: inactive

How did Cc1csc(=O)n1CC(=O)OCC(=O)NC(C)c1ccc(F)cc1 (stereo not drawn) do in these assays?
CR mimetic SO: inactive; PvdQ inh: inactive

What do the screens show for `Cc1c(C)c2ccc(OCC(=O)NCCCN3CCCC3=O)cc2oc1=O`?
PHOSPHO1 inh: inactive; CR mimetic SO: inactive; VIM-2 inh: inactive; IMP-1 inhibitor: inactive; PvdQ inh: inactive

Results for Cc1c(Br)c(=O)oc2c(C)c(O)ccc12 ?
PHOSPHO1 inh: inactive; CR mimetic SO: inactive; VIM-2 inh: 8.4; IMP-1 inhibitor: inactive; PvdQ inh: inactive

How did COc1ccc(CCNC(=S)Nc2ccc(S(=O)(=O)Nc3ncccn3)cc2)cc1OC do in these assays?
PHOSPHO1 inh: 67.2; CR mimetic SO: inactive; VIM-2 inh: inactive; IMP-1 inhibitor: inactive; PvdQ inh: inactive

What do the screens show for `CN1CC(=O)N(CC(=O)Nc2cccc3ccccc23)C1=O`?
CR mimetic SO: inactive; PvdQ inh: inactive

How did O=C(NC1C2CCCC1CN(C1CC1)C2)c1ccc(Cl)cc1 (stereo not drawn) do in these assays?
PHOSPHO1 inh: inactive; CR mimetic SO: inactive; VIM-2 inh: inactive; IMP-1 inhibitor: inactive; PvdQ inh: inactive

How did Cc1ccc(CC2CC(=O)N(c3nc4ccccc4n3C)C2=O)cc1 (stereo not drawn) do in these assays?
PHOSPHO1 inh: inactive; CR mimetic SO: inactive; VIM-2 inh: inactive; IMP-1 inhibitor: 14; PvdQ inh: inactive

Results for CC(Oc1cc2oc(=O)c3c(c2cc1Cl)CCCC3)C(=O)NCC1CCC(C(=O)O)CC1 (stereo not drawn) ?
PHOSPHO1 inh: inactive; CR mimetic SO: inactive; VIM-2 inh: inactive; IMP-1 inhibitor: inactive; PvdQ inh: inactive

Results for COc1ccc(N2CCc3c(C)nc4c(OC)cc(OC)cc4c32)c(OC)c1 ?
PHOSPHO1 inh: inactive; CR mimetic SO: inactive; VIM-2 inh: inactive; IMP-1 inhibitor: inactive; PvdQ inh: inactive

Results for Cc1c(-n2c(-c3ccccc3Cl)n[nH]c2=S)c(=O)n(-c2ccccc2)n1C ?
PHOSPHO1 inh: inactive; CR mimetic SO: inactive; VIM-2 inh: 74; IMP-1 inhibitor: inactive; PvdQ inh: inactive

What do the screens show for `CCOC(=O)c1sc2nc(C)n(N)c(=O)c2c1C`?
PHOSPHO1 inh: 62.9; CR mimetic SO: inactive; VIM-2 inh: inactive; IMP-1 inhibitor: inactive; PvdQ inh: inactive

What do the screens show for `Cc1nn2c(NCCN3CCOCC3)c3c(nc2c1-c1ccccc1)CCCC3`?
PHOSPHO1 inh: inactive; CR mimetic SO: inactive; VIM-2 inh: inactive; IMP-1 inhibitor: inactive; PvdQ inh: inactive

What do the screens show for `COC(=O)c1cc(-c2ccc(OC)cc2)on1`?
PHOSPHO1 inh: inactive; CR mimetic SO: inactive; VIM-2 inh: inactive; IMP-1 inhibitor: inactive; PvdQ inh: 95

How did CCOc1ccc(C(=O)N[C@H](C(=O)Nc2ccc(S(=O)(=O)Nc3nccs3)cc2)C(C)C)cc1 do in these assays?
CR mimetic SO: inactive; PvdQ inh: inactive

Results for COc1ccc(C(=O)Oc2ccc[nH]c2=O)cc1 ?
PHOSPHO1 inh: inactive; CR mimetic SO: inactive; VIM-2 inh: inactive; IMP-1 inhibitor: inactive; PvdQ inh: inactive

Results for COc1ccc(S(=O)(=O)C(C#N)c2nc3ccccc3nc2N2CCC(C)CC2)cc1 (stereo not drawn) ?
PHOSPHO1 inh: 100.1; CR mimetic SO: inactive

Results for CCOc1ccc(N=C(NN)c2ccc3ccccc3n2)cc1 ?
PHOSPHO1 inh: inactive; CR mimetic SO: inactive; VIM-2 inh: inactive; IMP-1 inhibitor: inactive; PvdQ inh: inactive

How did Cc1ccc(NC(=S)NNC(=O)c2ccccc2OC(F)F)cc1 do in these assays?
PHOSPHO1 inh: 86; CR mimetic SO: inactive; VIM-2 inh: inactive; IMP-1 inhibitor: inactive; PvdQ inh: inactive

Results for Cc1ccc2c(c1)C(c1ccccc1)N(C(=O)c1ccc(Br)cc1)CC(=O)N2 (stereo not drawn) ?
PHOSPHO1 inh: inactive; CR mimetic SO: inactive; VIM-2 inh: inactive; IMP-1 inhibitor: inactive; PvdQ inh: inactive

Screens (PubChem)
